The test system of series [1] is AU565. Kind of series: Growth inhibition of human AU565 cells at 25 uM after 48 hrs by WST1 assay. In kind it is functional, cell-based. In short, it runs like this:
(§1)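 Cells seeded at 5000/well, grown overnight (18 h) in DMEM complete medium, then switched to DMEM with 2% FBS plus treatment for 48 h at 37 °C, 5% CO2; ethanol vehicle control. WST-1 read at day 0 (baseline, X) and end; growth normalized as (Y−X)/X×100, 100 to 0 = growth inhibition, 0 to −100 = cell death. Mean ± SD, at least four experiments.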
On the technique in general: Tetrazolium dyes change colour on reduction, which living cells bring about.

Series [2] deals with Serum. The experiment in a line: Stability in human serum at 1 mM incubated for 2 hrs at 37 degC by HPLC. The note with it: 1000 µM.
In series [3] the test system is Serum. The experiment in a line: Stability in mouse serum at 1 mM incubated for 2 hrs at 37 degC by HPLC. The note with it: 1000 µM.
Series [4] relates to MDA-MB-231. The experiment in a line: Induction of apoptosis in human MDA-MB-231 cells assessed as necrotic cells at 10 uM after 24 hrs by annexin V/propidium iodide staining based FACS flow cytometry (reference value: 9.2 +/- 0.8 %). In kind it is functional. For orientation: In flow cytometry, cells or beads pass a laser one at a time.
Series [5] deals with MDA-MB-361. The experiment in a line: Growth inhibition of human MDA-MB-361 cells at 25 uM after 48 hrs by WST1 assay. Type of series: functional, cell-based. In short, it runs like this: as §1
In series [6] the test system is MDA-MB-231. The experiment in a line: Induction of apoptosis in human MDA-MB-231 cells assessed as apoptotic cells at 1 uM after 24 hrs by annexin V/propidium iodide staining based FACS flow cytometry (reference value: 1.8 +/- 0.3 %). In kind it is functional.
In series [7] the test system is MDA-MB-361. Kind of series: Cytotoxicity against human MDA-MB-361 cells at 25 uM after 48 hrs by WST1 assay. In kind it is functional, cell-based. In short, it runs like this: as §1
In series [8] the test system is MDA-MB-231. Kind of series: Induction of apoptosis in human MDA-MB-231 cells assessed as necrotic cells at 1 uM after 24 hrs by annexin V/propidium iodide staining based FACS flow cytometry (reference value: 9.2 +/- 0.8 %). In kind it is functional.
Series [9] relates to MCF7. The experiment in a line: Growth inhibition of human MCF7 cells at 25 uM after 48 hrs by WST1 assay. Type of series: functional, cell-based. In short, it runs like this:
as §1

The subject of series [10] is MDA-MB-231. The experiment in a line: Induction of apoptosis in human MDA-MB-231 cells assessed as viable cells at 10 uM after 24 hrs by annexin V/propidium iodide staining based FACS flow cytometry (reference value: 89 +/- 1 %). Type of series: functional. The note with it: MDA-MB-231, 24 h, read-out: Activity.
Series [11] has as its target T1, Histone deacetylase (Homo sapiens) (UniProt Q13547+O15379+Q9UBN7+Q92769+Q9UQL6+Q8WUI4+Q9BY41+Q96DB2+P56524+Q9UKV0+Q969S8). The experiment in a line: Inhibition of HDAC in human MDA-MB-231 cells at 10 to 25 uM after 2 hrs relative to control. Type of series: cell-based. In short, it runs like this:
(§2)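 Cells exposed 2 h at 37 °C to varying concentrations in DMEM/2% FBS, washed, trypsinized, adjusted to 2×10^6 cells/mL in PBS with 0.1% Triton X-100, and sonicated on ice. Total HDAC activity measured with a fluorometric kit; trichostatin A used as maximum inhibition to correct non-specific signal. Expressed as % of total HDAC activity versus vehicle.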

The test system of series [12] is HMEC. Kind of series: Cytotoxicity against human HMEC cells at 25 uM after 48 hrs by WST1 assay. Type of series: cell-based. In short, it runs like this:
as §1

In series [13] the test system is MDA-MB-231. The experiment in a line: Total growth inhibition of human MDA-MB-231 cells after 48 hrs by WST1 assay. Type of series: functional. In short, it runs like this: as §1
Series [14] deals with AU565. Kind of series: Cytotoxicity against human AU565 cells at 25 uM after 48 hrs by WST1 assay. In kind it is functional, cell-based. In short, it runs like this:
as §1

The target in series [15] is T1, Histone deacetylase (Homo sapiens). Kind of series: Inhibition of HDAC in human MDA-MB-231 cells after 2 hrs. Type of series: cell-based. In short, it runs like this:
as §2

Series [16] has as its system MCF7. The experiment in a line: Cytotoxicity against human MCF7 cells at 25 uM after 48 hrs by WST1 assay. In kind it is functional, cell-based. In short, it runs like this:
as §1

In series [17] the test system is MDA-MB-231. The experiment in a line: Induction of apoptosis in human MDA-MB-231 cells assessed as apoptotic cells at 10 uM after 24 hrs by annexin V/propidium iodide staining based FACS flow cytometry (reference value: 1.8 +/- 0.3 %). In kind it is functional.
The subject of series [18] is HMEC. The experiment in a line: Growth inhibition of human HMEC cells at 25 uM after 48 hrs by WST1 assay. Type of series: cell-based. In short, it runs like this:
as §1

Series [19] relates to MDA-MB-231. The experiment in a line: Growth inhibition of human MDA-MB-231 cells after 48 hrs by WST1 assay. In kind it is functional, cell-based. In short, it runs like this:
as §1

In series [20] the test system is MDA-MB-231. The experiment in a line: Induction of apoptosis in human MDA-MB-231 cells assessed as viable cells at 1 uM after 24 hrs by annexin V/propidium iodide staining based FACS flow cytometry (reference value: 89 +/- 1 %). In kind it is functional. To be noted: MDA-MB-231, 24 h, read-out: Activity.
Series [21] relates to MDA-MB-231. The experiment in a line: Cytotoxicity against human MDA-MB-231 cells at 10 uM after 48 hrs by WST1 assay. Type of series: functional, cell-based. In short, it runs like this:
as §1

Series [22] concerns MDA-MB-231. The experiment in a line: Growth inhibition of human MDA-MB-231 cells at 25 uM after 48 hrs by WST1 assay. Type of series: functional, cell-based. In short, it runs like this:
as §1

Series [23] has as its target T1, Histone deacetylase (Homo sapiens). Kind of series: Inhibition of HDAC in human MDA-MB-231 cells up to 25 uM after 2 hrs relative to control. Type of series: cell-based. In short, it runs like this:
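MDA-MB-231 cells treated 2 h at 37 °C in DMEM with 2% FBS with varying concentrations; rinsed in PBS, trypsinized, normalized to 2×10^6 cells/mL in PBS with 0.1% Triton X-100, sonicated on ice. Total (non-specific) HDAC activity measured with a fluorometric kit; trichostatin A used for maximum inhibition to correct non-specific readings. Expressed as % of total HDAC activity versus vehicle.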

Where [24] appears, read: Homo sapiens, MDA-MB-231, 48 h, read-out: IC50.

Active and inactive are the calls of the source. The rule behind the calls is not given here. Some results are limits rather than exact numbers.

The term inhibition denotes the relative decrease from the control value, in per cent. In general, TGI refers to the concentration at which net growth stops. A word on the IC50: it is the midpoint of a concentration-inhibition curve. On to `CC/C=C\C/C=C\C/C=C\C/C=C\C/C=C\C/C=C\CCC(=O)Oc1c(C(C)C)cccc1C(C)C`, for which the “growth inhibition (GI)” value in [1], in series [5] and in series [9] was “Active” each time. Moreover, the Stability entry in [2] and in series [3] was “Stable” each time. Moreover, the Activity is reported as 40.4% in series [4]; 1.8% in series [6]; 7.7% in series [8]; “Non-toxic” in series [12]; 22.2% in [17]; “Non-toxic” in series [18]. In addition, the outcome in [7], in series [14], in series [16] and in [21] was Active. In series [10], the viability at 10 µM amounted to 37.4%. For the same molecule, the inhibition in series [11] is 30%; in series [15], “Dose-dependent effect”. In addition, total growth inhibition in [13] (MDA-MB-231, 48 h) (TGI) required 4.2 µM. Further, the “growth inhibition (GI)” value in series [19] was “Dose-dependent effect”. The IC50 in series [19] (setting [24]) was found to be 2.9 µM. Also, the viability at 1 µM in series [20] was 90.5%.
In turn, `CC/C=C\C/C=C\C/C=C\C/C=C\C/C=C\C/C=C\CCC(=O)Oc1ccc(C(C)C)cc1C(C)C` registered a TGI in series [13] (MDA-MB-231, 48 h) of 12.6 µM. For the same molecule, the “growth inhibition (GI)” value in series [19] was “Dose-dependent effect”. Also, the IC50 in [19] (setting [24]) was 7.3 µM.
For the molecule `CC/C=C\C/C=C\C/C=C\C/C=C\C/C=C\C/C=C\CCC(=O)O` [DOCONEXENT], the Stability result in series [2] and in [3] was “Stable” throughout. Besides, the Activity was determined as 10.7% in series [4], 2.1% in series [6], 7.6% in series [8] and 1.8% in series [17]. For the same molecule, the “growth inhibition (GI)” value in series [22] is “inactive”. For the same molecule, the viability at 10 µM in [10] came to 87.6%. In addition, the inhibition entry in series [23] is “inactive”. Also, in series [19], the “growth inhibition (GI)” value was “Dose-dependent effect”. For the same molecule, the viability at 1 µM in series [20] worked out at 90.3%.
For `CC/C=C\C/C=C\C/C=C\C/C=C\C/C=C\C/C=C\CCC(=O)Nc1ccccc1`, the TGI entry in series [13] is “inactive”. The IC50 result in series [19] (mda-mb-231) is given as “Not Active”.
As for `Oc1ccccc1C1CCCCC1`, in [22], the “growth inhibition (GI)” value is “Active”.
`CC/C=C\C/C=C\C/C=C\C/C=C\C/C=C\C/C=C\CCC(=O)Nc1ccccc1C(C)C`: the TGI in series [13] (MDA-MB-231, 48 h) was 8.5 µM. The IC50 in [19] (setting [24]) turned out to be 6.5 µM.
In [13] (MDA-MB-231, 48 h), `CC/C=C\C/C=C\C/C=C\C/C=C\C/C=C\C/C=C\CCC(=O)Oc1ccccc1C1CCCCC1` showed a TGI of 18.7 µM. In addition, the “growth inhibition (GI)” value in series [19] is “Dose-dependent effect”. Moreover, the IC50 in series [19] (setting [24]) was 8.4 µM.
As for `CC(C)c1cccc(C(C)C)c1O` [PROPOFOL], the “growth inhibition (GI)” value in series [1], in series [5] and in series [9] was “inactive” in each case. The Activity in series [4] is 9.4%; in series [6], 2%; in series [8], 7.1%; in series [12] it was “Non-toxic”; in [17], 2.4%; in [18] it was “Non-toxic”. Besides, the result in series [7], in series [14] and in [16] was inactive. Also, the viability at 10 µM in [10] came to 88.2%. Further, the inhibition entry in [23] was “inactive”. Further, the viability at 1 µM in [20] was 90.9%.
`CC(C)c1ccccc1O`: the “growth inhibition (GI)” value in series [1], in [5] and in [9] was “inactive” throughout. The Activity in series [4] was 9%; in series [6], 1.5%; in series [8], 4.9%; in series [12], “Non-toxic”; in series [17], 2.2%; in [18], “Non-toxic”. Also, the outcome in [7], in [14] and in [16] was inactive. In addition, the viability at 10 µM in series [10] was 88.8%. For the same molecule, the viability at 1 µM in series [20] is 93.7%.
Consider `CC/C=C\C/C=C\C/C=C\C/C=C\C/C=C\C/C=C\CCC(=O)Oc1ccccc1C(C)C`, for which the “growth inhibition (GI)” value in series [1], in [5] and in series [9] was “Active” each time. The Stability result in [2] and in series [3] was “Stable” each time. Moreover, the Activity is listed as 37.5% in series [4]; 1.8% in [6]; 8.6% in series [8]; “Non-toxic” in [12]; 26.4% in series [17]; “Non-toxic” in series [18]. Besides, the result in [7], in series [14], in [16] and in series [21] was Active. Further, the viability at 10 µM in [10] amounted to 36.2%. In series [13] (MDA-MB-231, 48 h), this molecule had a TGI of 12.1 µM. The “growth inhibition (GI)” value in series [19] is “Dose-dependent effect”. Besides, the IC50 in series [19] (setting [24]) was determined as 8.2 µM. For the same molecule, in series [20], the viability at 1 µM is 89.6%.
For `CC/C=C\C/C=C\C/C=C\C/C=C\C/C=C\C/C=C\CCC(=O)Nc1c(C(C)C)cccc1C(C)C`, the TGI in [13] (MDA-MB-231, 48 h) came out at 5.5 µM. Also, in [19] (setting [24]), the IC50 worked out at 3.7 µM.
As for `CC/C=C\C/C=C\C/C=C\C/C=C\C/C=C\C/C=C\CCC(=O)Oc1ccccc1`, the TGI in [13] (MDA-MB-231, 48 h) was greater than 25 µM. Moreover, in [19], the “growth inhibition (GI)” value is “inactive”. In series [19] (setting [24]), the IC50 is greater than 25 µM.

The values are drawn from ChEMBL document CHEMBL1811811, “Characterization of anticancer properties of 2,6-diisopropylphenol-docosahexaenoate and analogues in breast cancer cells” (Bioorg Med Chem, 2010).
